Laboratory results as given in ChEMBL document CHEMBL3351741, “Fused heterocycles bearing bridgehead nitrogen as potent HIV-1 NNRTIs. Part 2: discovery of novel [1,2,4]Triazolo[1,5-a]pyrimidines using a structure-guided core-refining approach” (Eur J Med Chem, 2014).

Columns and labels:
[1] = system: Human immunodeficiency virus 1; test: Antiviral activity against HIV-1 harboring RT Y188L mutant; assay type: functional, organism-based
[2] = system: Human immunodeficiency virus 1; test: Antiviral activity against HIV-1 harboring RT Y181C mutant; assay type: functional, organism-based
[3] = system: Human immunodeficiency virus 1; test: Antiviral activity against HIV-1 harboring wild-type reverse transcriptase; assay type: functional, organism-based
[4] = system: Human immunodeficiency virus 1; test: Antiviral activity against HIV-1 harboring RT K103N/Y181C double mutant; assay type: functional, organism-based
[5] = system: Human immunodeficiency virus 1; test: Antiviral activity against HIV-1 RES056 harboring RT K103N/Y181C double mutant infected in human MT4 cells assessed as protection from viral cytopathicity after 5 days by MTT assay; assay type: functional, organism-based; details: Human immunodeficiency virus 1, RES056, MT4, 120 h
Outline: (§1)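 MT-4 cells resuspended at 6 × 10⁵ cells/ml, infected with HIV-1 IIIB, RES056 or HIV-2 ROD at 100-300 CCID50, or mock-infected; test compounds added from 10× stocks. After 5 days, viability read by MTT at 540 and 690 nm, median OD of two or three wells. EC50 = 50% protection from cytopathicity; CC50 = 50% viability loss in mock-infected cells; SI = CC50/EC50.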

[6] = Selectivity index, ratio of CC50 for mock-infected human MT4 cells to EC50 for HIV-2 ROD infected in human MT4 cells; assay type: toxicity, cell-based; details: mock-infected and infected with HIV-2 ROD, read-out: Ratio CC50/EC50; outline: as §1
[7] = Selectivity index, ratio of CC50 for mock-infected human MT4 cells to EC50 for HIV-1 RES056 harboring RT K103N/Y181C double mutant infected in human MT4 cells; assay type: toxicity, cell-based; details: read-out: Ratio CC50/EC50; outline: as §1
[8] = Selectivity index, ratio of CC50 for mock-infected human MT4 cells to EC50 for HIV-1 3B infected in human MT4 cells; assay type: toxicity, cell-based; details: mock-infected and infected with HIV-1 3B, read-out: Ratio CC50/EC50; outline: as §1
[9] = Cytotoxicity against mock-infected human MT4 cells after 5 days by MTT assay; assay type: cell-based
Outline: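 Mock-infected MT-4 cells (6 × 10⁵ cells/ml) received culture medium in place of virus and were exposed to compounds added as 10× stocks. After 5 days, viability was read by MTT at 540 and 690 nm, using median OD of two or three wells. CC₅₀ is the concentration cutting viability by 50%. '>' marks the highest concentration tested without cytotoxicity.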

[10] = system: Human immunodeficiency virus 1; test: Antiviral activity against HIV-1 3B infected in human MT4 cells assessed as protection from viral cytopathicity after 5 days by MTT assay; assay type: functional, organism-based; details: Human immunodeficiency virus 1, 3B, MT4, 120 h
Outline: (§2)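 MT-4 cells (6 × 10⁵ cells/ml) infected with HIV-1 IIIB or HIV-2 ROD stock at 100-300 CCID₅₀; compounds added as 10× stocks. After 5 days, viability read by MTT reduction at 540 and 690 nm, using median OD of two or three wells. EC₅₀ is the concentration giving 50% protection from viral cytopathicity.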

[11] = system: Human immunodeficiency virus 2; test: Antiviral activity against HIV-2 ROD infected in human MT4 cells assessed as protection from viral cytopathicity after 5 days by MTT assay; assay type: functional, organism-based; details: Human immunodeficiency virus 2, ISOLATE ROD, MT4, 120 h; outline: as §2
[12] = biological target: Human immunodeficiency virus type 1 reverse transcriptase (Human immunodeficiency virus 1, UniProt Q72547); test: Inhibition of purified recombinant HIV-1 reverse transcriptase after 1 hr using biotin-labeled dUTP by digoxigenin-peroxidase assay
Outline: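 Kit-based colorimetric ELISA with recombinant wild-type HIV-1 RT, poly(A)·oligo(dT)15 template/primer, dNTPs including digoxigenin- and biotin-labeled dUTP, in lysis buffer ± inhibitor, incubated 1 h at 37 °C. Product captured on streptavidin, detected with anti-DIG-peroxidase and ABTS, absorbance at 405 nm. Several concentrations tested; % inhibition taken relative to the no-inhibitor sample.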

| SMILES | EC50 [1] [µM] | EC50 [2] [µM] | EC50 [3] [µM] | EC50 [4] [µM] | EC50 [5] [µM] | selectivity ratio [6] | selectivity ratio [7] | selectivity ratio [8] | CC50 at 120 h [9] [µM] | EC50 [10] [µM] | EC50 [11] [µM] | IC50 [12] [µM] |
| --- | --- | --- | --- | --- | --- | --- | --- | --- | --- | --- | --- | --- |
| Cc1cc(C#N)cc(C)c1Oc1nc(Nc2ccc(C#N)cc2)nc2[nH]ccc12 | 0.004 | 0.0045 | 0.00016 | 0.0078 | – | – | – | – | – | – | – | – |
| Cc1cc(C#N)cc(C)c1Oc1nc(Nc2ccc(C#N)cc2)nc2cc[nH]c12 | 0.0011 | 0.0014 | 0.00025 | 0.0038 | – | – | – | – | – | – | – | – |
| Cc1cccc(C)c1Oc1cc(Nc2ccc(C#N)cc2)n2ncnc2n1 | – | – | – | – | > 253 | < 1 | < 1 | 170 | 253 | 1.5 | > 253 | – |
| Cc1cc(C)c(Oc2cc(Nc3ccc(C#N)cc3)n3ncnc3n2)c(C)c1 | – | – | – | – | ≥ 50 | < 1 | ≤ 2 | 1450 | 106 | 0.07 | > 106 | – |
| Cc1cc(Br)cc(C)c1Oc1cc(Nc2ccc(C#N)cc2)n2ncnc2n1 | – | – | – | – | > 128 | < 1 | < 1 | 427 | 128 | 0.3 | > 128 | – |
| N#Cc1ccc(Nc2cc(Oc3c(Cl)cc(Cl)cc3Cl)nc3ncnn23)cc1 | – | – | – | – | > 32 | < 1 | < 1 | 109 | 32 | 0.3 | > 32 | – |
| N#Cc1ccc(Nc2cc(Oc3c(F)cc(F)cc3F)nc3ncnn23)cc1 | – | – | – | – | > 174 | < 1 | < 1 | < 1 | 174 | > 174 | > 174 | – |
| Cc1cccc(C)c1Oc1cc(Nc2ccc(C#N)cc2)nc2ncnn12 | – | – | – | – | > 233 | < 1 | < 1 | 182 | 233 | 1.3 | > 233 | – |
| N#Cc1ccc(Nc2cc(Oc3c(Cl)cccc3Cl)n3ncnc3n2)cc1 | – | – | – | – | > 150 | < 1 | < 1 | 44 | 150 | 3.4 | > 150 | – |
| Cc1cc(C)c(Oc2cc(Nc3ccc(C#N)cc3)nc3ncnn23)c(C)c1 | – | – | – | – | > 164 | < 1 | < 1 | 3200 | 164 | 0.05 | > 164 | – |
| Cc1cc(C)c(Oc2cc(Nc3ccc([N+](=O)[O-])cc3)nc3ncnn23)c(C)c1 | – | – | – | – | > 33 | < 1 | < 1 | 57 | 33 | 0.6 | > 33 | – |
| Cc1cc(C)c(Oc2cc(Nc3ccc(Cl)cc3)nc3ncnn23)c(C)c1 | – | – | – | – | > 46 | < 1 | < 1 | 864 | 46 | 0.05 | > 46 | – |
| Cc1ccc(Nc2cc(Oc3c(C)cc(C)cc3C)n3ncnc3n2)cc1 | – | – | – | – | > 47 | < 1 | < 1 | 649 | 47 | 0.07 | > 47 | – |
| COc1ccc(Nc2cc(Oc3c(C)cc(C)cc3C)n3ncnc3n2)cc1 | – | – | – | – | > 37 | < 1 | < 1 | 165 | 37 | 0.2 | > 37 | – |
| Cc1cc(Br)cc(C)c1Oc1cc(Nc2ccc(C#N)cc2)nc2ncnn12 | – | – | – | – | > 136 | < 1 | < 1 | 579 | 136 | 0.23 | > 136 | – |
| Cc1cc(C#N)cc(C)c1Oc1cc(Nc2ccc(C#N)cc2)nc2ncnn12 | – | – | – | – | > 224 | < 1 | < 1 | 182 | 224 | 1.2 | > 224 | 0.39 |
| Cc1cc(Cl)cc(C)c1Oc1cc(Nc2ccc(C#N)cc2)nc2ncnn12 | – | – | – | – | > 104 | < 1 | < 1 | 256 | 104 | 0.4 | > 104 | – |
| N#Cc1ccc(Nc2cc(Oc3c(Cl)cc(Cl)cc3Cl)n3ncnc3n2)cc1 | – | – | – | – | > 29 | < 1 | < 1 | 47 | 29 | 0.6 | > 29 | – |
| N#Cc1ccc(Nc2cc(Oc3c(Br)cc(Br)cc3Br)n3ncnc3n2)cc1 | – | – | – | – | > 47 | < 1 | < 1 | 142 | 47 | 0.3 | > 47 | – |
| Cc1cc(Br)c(Oc2cc(Nc3ccc(C#N)cc3)nc3ncnn23)c(Br)c1 | – | – | – | – | > 192 | < 1 | < 1 | 3620 | 192 | 0.05 | > 192 | – |
| Cc1cc(C)c(Nc2cc(Nc3ccc(C#N)cc3)nc3ncnn23)c(C)c1 | – | – | – | – | 7.6 | < 1 | 25 | 8990 | 190 | 0.02 | > 190 | – |
| Cc1cccc(C)c1Nc1cc(Nc2ccc(C#N)cc2)nc2ncnn12 | – | – | – | – | > 272 | < 1 | < 1 | 127 | 272 | 2.1 | > 272 | – |
| CC(C)Nc1cccnc1N1CCN(C(=O)c2cc3cc(NS(C)(=O)=O)ccc3[nH]2)CC1 [DELAVIRDINE] | – | – | – | – | > 36 | – | 1 | > 494 | > 36 | 0.07 | – | – |
| Cc1ccnc2c1NC(=O)c1cccnc1N2C1CC1 [NEVIRAPINE] | – | – | – | – | 2.9 | – | > 5 | > 14 | > 15 | 0.15 | – | – |
